Test results from paper PMC2765518 (Journal of medicinal chemistry, 2009).

Experiments:
[1] = cited from earlier work
c-Myc-Max(S) heterodimer = c-Myc-Max(S) heterodimer (Homo sapiens, UniProt P01106); experiment: Circular dichroism assay of c-Myc-Max dimer disruption; type: biochemical
Summary of the method: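 Circular dichroism of an equimolar c-Myc/Max(S) mixture, each at 1.5 µM, with helical content from ellipticity at 222 nm. Dimer disruption lowers helicity. Test compound was titrated and the data fitted to a competition constant (Kcomp). Kcomp multiplied by the independently determined c-Myc-Max dissociation constant gives the affinity for the c-Myc monomer, assuming monomer-only binding. Run in triplicate.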

c-Myc (353–437) monomer = c-Myc (353–437) monomer (Homo sapiens, UniProt P01106); experiment: Fluorescence polarization competition against 1 for c-Myc binding
Summary of the method: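 Fluorescence polarization of an intrinsically fluorescent parent Myc-Max disruptor used as probe; polarization rises when the probe binds the c-Myc (353–437) monomer. Test compound was titrated to displace the probe, and the data fitted to a competition constant (Kcomp). Affinity is Kcomp multiplied by the probe–c-Myc(353–437) dissociation constant. Run in triplicate.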

[2] = tested on: TGR1 knockout cells with over-expressed HMGA1b (KO+HMG); experiment: Growth inhibition of TGR1 knockout cells with over-expressed HMGA1b; type: cell-based, rat; conditions: cells lacking c-Myc; compared with HL60 and TGR1
HL60 cells = experiment: HL60 cell growth inhibition; type: cell-based; conditions: for Inhibition in HL60 cells: higher levels of c-Myc
Summary of the method: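 Test compound added to HL60 cells across a dose range, and growth followed over several days. IC50 taken from the dose-response profile on day 5 after compound addition. For the selectivity comparison, TGR1 normal rat fibroblasts and TGR1 knockout cells over-expressing HMGA1b (KO+HMG) were tested alongside.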

Sequence of c-Myc (353–437) monomer (P01106 368-452): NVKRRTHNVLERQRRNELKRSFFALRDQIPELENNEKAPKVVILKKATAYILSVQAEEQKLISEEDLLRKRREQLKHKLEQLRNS
Sequence of c-Myc-Max(S) heterodimer (P01106 368-452, one chain of several): as the sequence (P01106 368-452) above

Kd (c-Myc-Max(S) heterodimer) [µM]	Kd (c-Myc (353–437) monomer) [µM]	IC50 (HL60 cells; Homo sapiens, HL-60, 120 h, read-out: IC50 on HL60 cell growth) [µM]	Structure (SMILES)	Metabolism and clearance [1]	Effect on growth of KO+HMG cells [2]	Inhibition in HL60 cells (HL60 cells)	Selectivity for HL60 cells (HL60 cells; HL60 versus TGR1 and KO+HMG cells)
			CCc1ccc(/C=C2\SC(=S)NC2=O)cc1 [compound 1, [Z,E]-5-[4-ethylbenzylidine]-2-thioxothiazolidin-4-one]	extensive metabolism and rapid clearance			
10	2.5		O=C(CCN1C(=O)c2ccccc2C1=O)N1CCCCC1 [compound 2]				
25	40		CCc1ccc(N2CC(C(=O)OC)CC2=O)cc1 (stereo not drawn) [compound 3]				
19	18		CC(C)c1ccc(OCC(=O)Nc2nc3ccccc3s2)cc1 [compound 4]				
45	70		CCc1ccc(OCC(=O)Nc2ccc(C)cc2Br)cc1 [compound 5]		least effect	very good inhibition	more selective for HL60s than 6
		16.7	Cc1ccc(C)c(OCN2Cc3ccccc3C2C=O)c1 (stereo not drawn) [compound 6]		least effect	very good inhibition	
